Published values gathered from unrelated publications.
Protocols differ between the studies behind these lines.
Read-out: cell growth or viability

| SMILES | cell line | method | time | IC50 [nM] |
| --- | --- | --- | --- | --- |
| Nc1ccc(/C=C/C(=O)N2CCc3c(oc4c(-c5ccc(F)cc5)cc(-c5ccc(C(=O)N6CCC(F)(F)CC6)cc5F)cc34)C2)cn1 | U2OS | CCK-8 | 72 h | > 10000 |
| CCNCCCn1c2c(c3cc(OC)c(OC)cc3c1=O)C(=O)c1cc3c(nc1-2)OCO3 | L-363 | MTS | 72 h | 96 |
| O=C(C=Cc1ccccc1)Nc1cc(-c2ccnc(N3CCOCC3)c2)ccn1 | HeLa | MTT | 72 h | 402 |
| CN1CCC(NC(=O)c2ccc(-c3cc(-c4ccsc4)c4oc5c(c4c3)CCN(C(=O)/C=C/c3ccc(N)nc3)C5)nn2)C(F)(F)C1 (stereo not drawn) | U2OS | CCK-8 | 72 h | 1200 |
| CC1(C)CCC2(CC1)N[C@@H](C(=O)N[C@@H]1CC[C@@H](C(N)=O)OC1)[C@H](c1ccnc(Cl)c1F)[C@]21C(=O)Nc2cc(Cl)ccc21 | U2OS | resazurin | 72 h | > 2000 |
| COc1cc2c3c(n(CCCNCCO)c(=O)c2cc1OC)-c1nc2c(cc1C3=O)OCO2 | L-363 | MTS | 72 h | 154 |
| COc1cc2ncnc(N(C)c3ccc4c(c3)/C(=C/c3ccccc3)C(=O)N4C)c2cc1OC (mixture of isomers) | H22 | MTT | – | 4960 |
| Nc1ccc(/C=C/C(=O)N2CCc3c(oc4c(-c5ccc(F)cc5)cc(-c5ccc(C(=O)N6CCC(F)(F)CC6)nn5)cc34)C2)cn1 | U2OS | CCK-8 | 72 h | 640 |
| Cc1nc(Nc2ccc3c(c2)/C(=C/c2ccccc2C)C(=O)N3C)c2ccccc2n1 | H22 | MTT | – | 4780 |
| O=c1c(C=NNC(=S)Nc2ccccc2)coc2ccccc12 | HeLa | MTT | 24 h | > 100000 |
| Nc1ccc(/C=C/C(=O)N2CCc3c(oc4c(-c5ccc(F)cc5)cc(-c5ccc(C(=O)N6CCOCC6)nn5)cc34)C2)cn1 | U2OS | CCK-8 | 72 h | 730 |
| COc1cc2ncnc(Nc3ccc4c(c3)/C(=C/c3ccccc3)C(=O)N4)c2cc1OC | H22 | MTT | – | > 50000 |
| C=C(F)C(=O)N1CCN(c2nc(OC[C@@H]3CCCN3C)nc3c2CCN(c2cccc4cccc(Cl)c24)C3)C[C@@H]1CC#N | NCI-H1792 | ATP luminescence | – | 674 |
| COc1cc2ncnc(Nc3ccc4c(c3)/C(=C/c3ccccc3)C(=O)N4C)c2cc1OC | H22 | MTT | – | 15100 |
| COc1cc2c3c(n(CCCn4ccnc4)c(=O)c2cc1OC)-c1nc2c(cc1C3=O)OCO2 | L-363 | MTS | 72 h | 232 |
